Assay [1] deals with Smoothened (Mus musculus) (UniProt P56726). Kind of assay: Antagonist activity at smoothened expressed in mouse Shh Light2 cells assessed as inhibition of purmorphamine- induced Gli-dependent luciferase gene expression.
The target of another assay is Smoothened homolog (Homo sapiens, UniProt Q99835). The assay can be described thus: Displacement of BODIPY-cyclopamine from human Smo expressed in HEK293 cells in presence of 2% fetal calf serum. A digest of the protocol:
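Competition binding: displacement of fluorescently labeled bodipy-cyclopamine from recombinant human Smo expressed in HEK-293 cells. Run in 2% fetal calf serum and, separately, in 20% normal human serum. IC50 values are means of at least five experiments.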

The text below walks through data of BindingDB's records for doi:10.1016/j.bmcl.2011.06.023 (Merck Research Laboratories, 2011).

SMILES strings stand for the structures. Values joined by “and” are separate entries in the source; they are usually repeats but may differ in a detail not shown here. Equal values may be shown once.

Smoothened (Mus musculus), sequence (P56726 whole entry, looked up): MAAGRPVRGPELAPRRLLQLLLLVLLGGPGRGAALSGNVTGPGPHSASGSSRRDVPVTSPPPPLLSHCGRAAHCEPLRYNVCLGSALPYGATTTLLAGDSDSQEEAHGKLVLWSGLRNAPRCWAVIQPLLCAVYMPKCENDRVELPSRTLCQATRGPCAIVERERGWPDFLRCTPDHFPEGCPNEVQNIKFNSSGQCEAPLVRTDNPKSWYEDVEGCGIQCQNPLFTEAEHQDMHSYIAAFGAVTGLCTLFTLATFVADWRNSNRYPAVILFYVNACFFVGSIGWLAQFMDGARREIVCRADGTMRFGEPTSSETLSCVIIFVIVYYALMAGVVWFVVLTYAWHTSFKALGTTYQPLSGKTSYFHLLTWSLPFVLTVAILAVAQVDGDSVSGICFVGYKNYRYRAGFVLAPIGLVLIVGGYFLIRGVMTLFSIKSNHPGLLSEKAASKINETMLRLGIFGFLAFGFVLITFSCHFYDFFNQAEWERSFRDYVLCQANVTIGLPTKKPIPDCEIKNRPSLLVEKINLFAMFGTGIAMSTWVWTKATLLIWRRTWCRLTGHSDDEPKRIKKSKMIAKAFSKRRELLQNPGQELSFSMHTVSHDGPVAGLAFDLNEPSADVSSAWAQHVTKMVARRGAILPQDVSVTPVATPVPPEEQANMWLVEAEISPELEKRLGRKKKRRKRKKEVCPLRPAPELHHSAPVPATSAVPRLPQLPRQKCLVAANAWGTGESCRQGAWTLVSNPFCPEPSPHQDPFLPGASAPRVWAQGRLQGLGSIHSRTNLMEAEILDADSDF
Smoothened homolog, sequence (Q99835 whole entry): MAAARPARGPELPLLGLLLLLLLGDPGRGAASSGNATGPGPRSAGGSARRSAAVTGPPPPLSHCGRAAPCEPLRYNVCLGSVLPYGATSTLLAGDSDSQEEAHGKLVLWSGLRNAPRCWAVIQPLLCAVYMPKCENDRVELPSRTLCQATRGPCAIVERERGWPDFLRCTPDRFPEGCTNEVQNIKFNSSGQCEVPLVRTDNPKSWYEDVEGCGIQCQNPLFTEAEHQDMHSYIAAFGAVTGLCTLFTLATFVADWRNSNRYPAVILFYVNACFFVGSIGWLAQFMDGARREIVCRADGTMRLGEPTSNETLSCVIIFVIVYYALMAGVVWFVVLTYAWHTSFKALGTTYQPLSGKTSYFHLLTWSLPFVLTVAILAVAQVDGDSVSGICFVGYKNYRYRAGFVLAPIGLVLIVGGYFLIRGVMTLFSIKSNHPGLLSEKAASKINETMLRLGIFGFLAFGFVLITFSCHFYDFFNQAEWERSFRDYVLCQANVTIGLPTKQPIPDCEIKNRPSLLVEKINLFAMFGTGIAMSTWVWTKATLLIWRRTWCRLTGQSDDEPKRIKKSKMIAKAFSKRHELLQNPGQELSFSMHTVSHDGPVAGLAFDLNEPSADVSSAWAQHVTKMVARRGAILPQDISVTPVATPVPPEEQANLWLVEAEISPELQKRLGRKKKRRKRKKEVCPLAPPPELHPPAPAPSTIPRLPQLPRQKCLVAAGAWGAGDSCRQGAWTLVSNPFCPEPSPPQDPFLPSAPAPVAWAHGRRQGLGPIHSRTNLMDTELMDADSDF

Broadly, the IC50 is the concentration that gives 50% inhibition. For the molecule `O=C(Nc1cccc(Cl)c1Cl)N1CCn2c(c(O)n([C@H]3C[C@@H]3c3ccccc3)c2=O)C1`, the half-inhibitory concentration (IC50) in assay [1] is 270 nM and 430 nM.

For the molecule `C[C@]12CN(C(=O)Nc3ccccc3-c3ccccc3)CCN1C(=O)N([C@H]1C[C@@H]1c1ccccc1)C2=O`, in assay [1], the concentration for half-maximal inhibition (IC50) was determined as 1400 nM. Consider `O=C(Nc1ccnn1-c1cccc(Cl)c1)N1CCn2c(c(O)n([C@H]3C[C@@H]3c3ccccc3)c2=O)C1`, for which, in assay [1], the concentration for half-maximal inhibition (IC50) was 8 nM. With `O=C(Nc1ccccc1-c1ccccc1)N1CCn2c(c(O)n([C@H]3C[C@@H]3c3ccccc3)c2=O)C1`, the IC50 in assay [1] is 100 nM and 42 nM and 140 nM; at Smoothened homolog, 48 nM and 21 nM. Consider `CS(=O)(=O)c1cc(Cl)c(NC(=O)N2CCn3c(c(O)n([C@H]4C[C@@H]4c4ccccc4)c3=O)C2)c(Cl)c1`, for which, in assay [1], the IC50 turned out to be 41 nM. On the same count and under the same terms, to `C[C@@]12CN(C(=O)Nc3ccnn3-c3ccccc3)CCN1C(=O)N([C@H]1C[C@@H]1c1ccccc1)C2=O` belongs 17 nM; to `O=C(Nc1cccc(Cl)c1Cl)N1CCn2c(c(O)n([C@@H]3C[C@H]3c3ccccc3)c2=O)C1`, 880 nM and 1400 nM. Turning to `C[C@@]12CN(C(=O)Nc3ccccc3-c3ccccc3)CCN1C(=O)N([C@H]1C[C@@H]1c1ccccc1)C2=O`, the IC50 in assay [1] worked out at 23 nM. Same read-out and setting: as for `O=C(Nc1cccnc1-c1ccccc1)N1CCn2c(c(O)n([C@H]3C[C@@H]3c3ccccc3)c2=O)C1`, the figure is 28 nM. With `O=C(Nc1ccnn1-c1cccc(F)c1)N1CCn2c(c(O)n([C@H]3C[C@@H]3c3ccccc3)c2=O)C1`, the IC50 in assay [1] was determined as 6 nM.

In the case of `O=C(Nc1cccnc1-c1ccsc1)N1CCn2c(c(O)n([C@H]3C[C@@H]3c3ccccc3)c2=O)C1`, the IC50 in assay [1] came out at 89 nM.
